Assay [1] in a line: reduced viability of SK-BR-3 breast cancer cells – cell-based, 24 h, human, pilot screen (AID 572;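 active = viability at or below 10% of carrier control in both of two separate runs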;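 also: compound exposure lasted between 18 and 24 h rather than exactly 24 h; 100% = carrier-treated control wells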). The settings on record: SK-BR-3 viability, CellTiter-Glo luminescence, at 10 µM, stronger effect = lower value. Background: Cellular ATP, detected with luciferase, serves as a proxy for viable cell number.
The nature of assay [2]: HUVEC growth inhibition – cell-based, human, primary screen (AID 575;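 active = viability at or below 30% in both replicate assays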;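 also: 100% = median of untreated cell wells with 0.1% DMSO on each plate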). The settings on record: HUVEC proliferation, CellTiter-Glo luminescence, 72 h; at 10 µM; stronger effect = lower value. The method, boiled down: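 Timing: 72 h treatment at 37 °C; material: HUVEC primary cells; technique: CellTiter-Glo luminescence measuring cellular ATP; controls: vehicle and MePR control wells; measure: percent of median DMSO-control luminescence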

Assay [3] in a line: H69AR cell proliferation blockers – human, duplicate replicates, primary screen (AID 580;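 active = viability at or under a set limit in both replicates, limit being median viability minus 3 SD, cut at about 48% in these data, passing the limit was not always enough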;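 also: 100% = mean luminescence of untreated wells and 0% = no signal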). The settings on record: H69AR lung tumor cells viability, ATP luminescence, 72 h; at 10 µM; stronger effect = lower value.
The nature of assay [4]: MRP1 drug-resistance reversers in H69AR cells – cell-based, doxorubicin co-treatment, pilot screen (AID 601). The settings on record: CellTiter-Glo, 72 h, at 10 µM; for differential viability (reversal): stronger effect = higher value.
Assay [5] is described as follows: yeast transport mutant growth inhibition pilot in 384-well plates, post-Golgi transport modulator project (AID 636; in the data active = inhibition above about 31%). Conditions: absorbance 615 nm, about 18 h, stronger effect = higher value.
Assay [6] is described as follows: growth suppression of yeast trafficking mutant, preliminary HTS, modulators of trafficking downstream of Golgi apparatus project, 1536-format plate, OD 615 nm (AID 637; in the data active = inhibition above about 30%). Conditions: yeast transport mutant growth, absorbance 615 nm, 18 h; stronger effect = higher value.
The mark [7] stands for this setting: H69AR cells + 2 uM doxorubicin, measured here: viability with 2 uM doxorubicin, stronger effect = lower value.
Setting [8] is: H69AR cells, compound alone cytotoxicity.

By viability is commonly meant a read-out of living cells in per cent, often relative to untreated cells. By inhibition is commonly meant the drop in the measured response relative to a control, in per cent.

Activity calls are given as the source filed them.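 The calls were made as follows, unless noted: active = viability loss from added drug above about 55%, and viability with drug at most 40%, in both replicates (limit read from the data, passing the limit was not always enough); inconclusive = both conditions met in only one replicate; inactive = neither replicate meets both conditions.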

As for `O=C1c2ccccc2NC(c2cccc(F)c2)N1Cc1ccco1` (centres undefined), the viability in assay [1] was 53% (inactive); in assay [2], 103% (inactive); in assay [3], 92% (inactive); in assay [4] (setting [7]) it was 87.3%; in assay [4] (setting [8]) it was 92%. Also, the differential viability (reversal) in assay [4] (H69AR cells + 2 uM doxorubicin) was 4.72% (inactive). For the same compound, the inhibition in assay [5] is -6.85% (inactive); in assay [6] it was -1.64% (inactive).
As for `COc1cccc2c(=O)cc(C)n(CC(=O)Nc3ccc(C)c(C)c3)c12`, the viability in assay [1] was 105% (inactive); in assay [2], 84.5% (inactive); in assay [3], 95.5% (inactive); in assay [4] (setting [7]), 82.1%; in assay [4] (setting [8]), 95.5%. Further, in assay [4] (H69AR cells + 2 uM doxorubicin), the differential viability (reversal) was 13.4% (inactive). Further, the inhibition in assay [5] was -8.4% (inactive); in assay [6], -2.91% (inactive).
For `Cc1nnc(SCC(=O)NCc2ccc3c(c2)OCO3)s1`, the viability in assay [1] was 87% (inactive); in assay [2] it was 103% (inactive); in assay [3] it was 101% (inactive); in assay [4] (setting [7]), 113%; in assay [4] (setting [8]) it was 101%. Besides, the differential viability (reversal) in assay [4] (H69AR cells + 2 uM doxorubicin) was -12.3% (inactive). Further, the inhibition in assay [5] is -2.33% (inactive); in assay [6] it was 5.82% (inactive).
Take `CC1(C2(O)CC(c3ccccc3)ON2)CCCCC1` (centres undefined): the viability was 108% (inactive) in assay [1]; 95% (inactive) in assay [2]; 84.1% (inactive) in assay [3]; 84.4% in assay [4] (setting [7]); 84.1% in assay [4] (setting [8]). Further, the differential viability (reversal) in assay [4] (H69AR cells + 2 uM doxorubicin) is -0.32% (inactive). Moreover, the inhibition in assay [5] was -4.73% (inactive); in assay [6], -2.36% (inactive).
On to `O=C(O)CCc1ccc(-c2cccs2)n1NC(=O)c1ccccc1Br`, for which the viability in assay [1] was 96% (inactive); in assay [2], 104% (inactive); in assay [3], 106% (inactive); in assay [4] (setting [7]), 89.5%; in assay [4] (setting [8]), 106%. Also, the differential viability (reversal) in assay [4] (H69AR cells + 2 uM doxorubicin) is 16% (inactive). The inhibition is -6.71% (inactive) in assay [5] and 4.36% (inactive) in assay [6].
Regarding `Cc1cc(C)cc(-n2nnc(C(=O)NCc3ccc4c(c3)OCO4)c2N)c1`, the viability was 106% (inactive) in assay [1]; 88.5% (inactive) in assay [2]; 97.7% (inactive) in assay [3]; 104% in assay [4] (setting [7]); 97.7% in assay [4] (setting [8]). Besides, in assay [4] (H69AR cells + 2 uM doxorubicin), the differential viability (reversal) is -6.51% (inactive). For the same compound, the inhibition in assay [5] was -5.19% (inactive); in assay [6], 0% (inactive).
On to `CCN(C(C)=O)c1nnc(CSc2nc3ccccc3s2)s1`, for which the viability was 114% (inactive) in assay [1]; 72.5% (inactive) in assay [2]; 100% (inactive) in assay [3]; 86.7% in assay [4] (setting [7]); 100% in assay [4] (setting [8]). For the same compound, the differential viability (reversal) in assay [4] (H69AR cells + 2 uM doxorubicin) was 13.3% (inactive). For the same compound, the inhibition is -0.52% (inactive) in assay [5] and -2.95% (inactive) in assay [6].
Regarding `CCC1CCCCN1S(=O)(=O)c1ccc(C(=O)Nc2nnc(-c3ccccc3Cl)o2)cc1` (centres undefined), the viability was 74% (inactive) in assay [1]; 13.5% (active) in assay [2]; 20.1% (active) in assay [3]; 41.8% in assay [4] (setting [7]); 20.1% in assay [4] (setting [8]). Also, the differential viability (reversal) in assay [4] (H69AR cells + 2 uM doxorubicin) was -21.7% (inactive). Also, the figures for the inhibition in assay [5] and in assay [6] were -0.13% (inactive) and 11.6% (inactive), respectively.
Consider `O=C(O)CCCc1ccccc1`, for which the viability in assay [1] was 97% (inactive); in assay [2], 91.8% (inactive); in assay [3] it was 98% (inactive); in assay [4] (setting [7]), 96.4%; in assay [4] (setting [8]), 98%. Moreover, in assay [4] (H69AR cells + 2 uM doxorubicin), the differential viability (reversal) is 1.58% (inactive). Moreover, the results for the inhibition in assay [5] and in assay [6] were -0.91% (inactive) and 8% (inactive), respectively.
For `O=C(Nc1nc(-c2ccccc2)cs1)C1CCCO1` (centres undefined), the viability is 91% (inactive) in assay [1]; 101% (inactive) in assay [2]; 94.2% (inactive) in assay [3]; 83.3% in assay [4] (setting [7]); 94.2% in assay [4] (setting [8]). Besides, in assay [4] (H69AR cells + 2 uM doxorubicin), the differential viability (reversal) was 10.9% (inactive). Also, the results for the inhibition in assay [5] and in assay [6] were -4.4% (inactive) and -2.18% (inactive), respectively.
For `O=c1c2cc3ccccc3n2cnn1Cc1ccccc1F`, the viability is 100% (inactive) in assay [1]; 57.9% (inactive) in assay [2]; 11.3% (active) in assay [3]; 47.4% in assay [4] (setting [7]); 11.3% in assay [4] (setting [8]). Moreover, the differential viability (reversal) in assay [4] (H69AR cells + 2 uM doxorubicin) was -36.1% (inactive). Further, the figures for the inhibition in assay [5] and in assay [6] were -1.95% (inactive) and 2.3% (inactive), respectively.
Take `CCOc1ccccc1OCCCCN1CCCC1`: the viability in assay [1] is 87% (inactive); in assay [2], 109% (inactive); in assay [3] it was 91.5% (inactive); in assay [4] (setting [7]), 89.4%; in assay [4] (setting [8]), 91.5%. Moreover, the differential viability (reversal) in assay [4] (H69AR cells + 2 uM doxorubicin) was 2.1% (inactive). Further, the inhibition in assay [5] is -2.21% (inactive); in assay [6] it was -1.97% (inactive).
As for `Cn1c(=O)[nH]c(=O)c2c1nc(N1CCc3ccccc3C1)n2CCSc1nc2ccccc2s1`, the viability is 72% (inactive) in assay [1]; 79.5% (inactive) in assay [2]; 75.2% (inactive) in assay [3]; 73.7% in assay [4] (setting [7]); 75.2% in assay [4] (setting [8]). In assay [4] (H69AR cells + 2 uM doxorubicin), the differential viability (reversal) was 1.51% (inactive). Besides, the inhibition in assay [5] was -5.48% (inactive); in assay [6] it was 2.9% (inactive).
For the compound `CN1[C@@H](CC(=O)c2ccccc2)CCC[C@H]1C[C@H](O)c1ccccc1`, the viability in assay [1] is 63% (inactive); in assay [2], 81.4% (inactive); in assay [3] it was 84.1% (inactive); in assay [4] (setting [7]), 88.7%; in assay [4] (setting [8]) it was 84.1%. In assay [4] (H69AR cells + 2 uM doxorubicin), the differential viability (reversal) was -4.62% (inactive). For the same compound, the inhibition was 1.95% (inactive) in assay [5] and 0.67% (inactive) in assay [6].
`O=C1CCc2cc(OCCCCc3nnnn3C3CCCCC3)ccc2N1`: the viability in assay [1] was 98% (inactive); in assay [2], 78.6% (inactive); in assay [3] it was 101% (inactive); in assay [4] (setting [7]) it was 88.2%; in assay [4] (setting [8]), 101%. Besides, the differential viability (reversal) in assay [4] (H69AR cells + 2 uM doxorubicin) was 13% (inactive). The inhibition was 1.82% (inactive) in assay [5] and -4% (inactive) in assay [6].
`O=c1[nH]c(N2CCCCC2)nc2c1CCCC2`: the viability in assay [1] was 95% (inactive); in assay [2], 96.2% (inactive); in assay [3], 95.8% (inactive); in assay [4] (setting [7]), 90.5%; in assay [4] (setting [8]) it was 95.8%. In assay [4] (H69AR cells + 2 uM doxorubicin), the differential viability (reversal) is 5.24% (inactive). Also, the results for the inhibition in assay [5] and in assay [6] were -4.05% (inactive) and 15.3% (inactive), respectively.
Regarding `c1ccc2c(c1)CCCC2C1=NCCN1` (centres undefined), the viability in assay [1] is 100% (inactive); in assay [2], 84.6% (inactive); in assay [3], 95.3% (inactive); in assay [4] (setting [7]), 88.6%; in assay [4] (setting [8]) it was 95.3%. Moreover, the differential viability (reversal) in assay [4] (H69AR cells + 2 uM doxorubicin) was 6.75% (inactive). Moreover, the inhibition is -2.6% (inactive) in assay [5] and 1% (inactive) in assay [6].
As for `O=C(NCc1cccnc1)c1cccc(C(F)(F)F)c1`, the viability in assay [1] is 87% (inactive); in assay [2] it was 109% (inactive); in assay [3], 112% (inactive); in assay [4] (setting [7]), 95.7%; in assay [4] (setting [8]), 112%. In addition, the differential viability (reversal) in assay [4] (H69AR cells + 2 uM doxorubicin) is 16% (inactive). Moreover, the results for the inhibition in assay [5] and in assay [6] were -5.34% (inactive) and 6.55% (inactive), respectively.

Source of the values: PubChem BioAssay.
